This is an account of results in ChEMBL document CHEMBL1150966, “New iridoids from the medicinal plant Barleria prionitis with potent activity against respiratory syncytial virus” (J Nat Prod, 1998).

A short description of data set [1]: Selectivity index, ratio of IC50 for human Hep2 cells to EC50 for respiratory syncytial virus A2. It counts as toxicity, cell-based, HEp-2. The note with it: for selectivity ratio: Hep2 cells, read-out: Ratio IC50/EC50. The method in brief: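 The selectivity index is IC50/EC50. The IC50 is for Hep-2 cytotoxicity and the EC50 is for RSV A2 CPE inhibition, both in µg/mL from the same CPE assay conditions.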

Data set [2] in a line: Cytotoxicity against human Hep2 cells. In kind it is cell-based, HEp-2. The note with it: for IC50: Homo sapiens, HEp-2. The method in brief: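 Cytotoxicity to Hep-2 cells was measured under the same conditions as the viral CPE assay. It is reported in µg/mL as the 50% inhibitory concentration (IC50).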
Data set [3] has as its system Respiratory syncytial virus. The experiment in a line: Antiviral activity against respiratory syncytial virus A2 in human Hep2 cells assessed as inhibition of virus-induced cytopathic effect. The note with it: HEp-2. It counts as functional, organism-based. The method in brief: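 Cell-based viral cytopathic effect (CPE) assay with RSV strain A2 in Hep-2 cells. Antiviral activity is expressed in µg/mL as the 50% effective concentration (EC50).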
(In general: Protection from cytopathic effect is a common read-out in antiviral testing.)

Values after ≈ are worked out from the molar mass of the structure shown. Active and inactive are the calls of the source. The calls are words filed in the database; no cut-off is given here.

Take `COC(=O)C1=CO[C@@H](O[C@@H]2O[C@H](CO)[C@@H](O)[C@H](O)[C@H]2O)[C@H]2[C@@H]1[C@H](O)C[C@]2(C)OC(C)=O` [BARLERIN]: the Activity result in data set [1] (hep-2) was “Not Active”; in data set [2] (human, hep-2) it was “Not Active”. In addition, the outcome in data set [3] was inactive.

Take `COC(=O)C1=CO[C@@H](O[C@@H]2O[C@H](CO)[C@@H](O)[C@H](O)[C@H]2O)[C@H]2[C@@H]1[C@H](OC(=O)/C=C\c1ccc(O)cc1)C[C@]2(C)OC(C)=O`: the selectivity ratio in data set [1] was 17. In addition, in data set [2], the IC50 (as a rule, the point on the concentration scale where inhibition reaches its midpoint) stood at 42 µg/mL (≈ 70.6 µM). Further, the EC50 (usually the midpoint of the concentration-response curve) in data set [3] worked out at 2.46 µg/mL (≈ 4.14 µM).

As for `COC(=O)C1=CO[C@@H](O[C@@H]2O[C@H](CO)[C@@H](O)[C@H](O)[C@H]2O)[C@H]2[C@@H]1[C@H](OC(=O)/C=C/c1ccc(O)cc1)C[C@]2(C)OC(C)=O`, the selectivity ratio in data set [1] amounted to 17. In data set [2], this compound displayed an IC50 of 42 µg/mL (≈ 70.6 µM). Besides, the EC50 in data set [3] came to 2.46 µg/mL (≈ 4.14 µM).

As to `C[C@@H]1O[C@@H](O[C@@H]2[C@@H](O)[C@H](OCCc3ccc(O)c(O)c3)O[C@H](CO)[C@H]2OC(=O)/C=C/c2ccc(O)c(O)c2)[C@H](O)[C@H](O)[C@H]1O` [ACETOSIDE], in data set [1], the selectivity ratio came out at 85.4. Inhibition in data set [2] was half-maximal at 76.9 µg/mL (≈ 123 µM) (IC50).
